Screens: PubChem BioAssay, several laboratories
Rows were chosen to be rich in hits. Some 2.2% of all compounds tested hit in one or more screens of this group.
GPR7 antag – human neuropeptides B/W receptor 1 antagonism | P48145 | GPR7-expressing cells, fluorescence antagonist assay | inhibition, % at 4.4 µM | hit rate 1.1% among 290,000 | AID 1861; in the data active = inhibition above about 16%, passing the limit was not always enough;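 note: cells stimulated with the agonist NPW; 0% = agonist with vehicle and 100% = vehicle without agonist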
Target sequence (P48145 whole entry, looked up): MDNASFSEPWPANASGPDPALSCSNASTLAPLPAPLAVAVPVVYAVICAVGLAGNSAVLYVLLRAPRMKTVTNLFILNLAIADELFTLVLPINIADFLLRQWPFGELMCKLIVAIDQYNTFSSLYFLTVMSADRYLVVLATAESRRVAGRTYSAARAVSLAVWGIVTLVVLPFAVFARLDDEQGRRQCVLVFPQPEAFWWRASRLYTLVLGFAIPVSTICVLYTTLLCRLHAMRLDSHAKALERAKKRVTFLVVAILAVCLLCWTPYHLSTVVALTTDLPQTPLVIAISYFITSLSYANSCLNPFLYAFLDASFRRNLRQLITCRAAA
GRK2 aptamer HTS – human GRK2 inhibition via aptamer displacement. P25098. bead flow cytometry, FAM-aptamer displacement from GRK2. inhibition of aptamer binding, % at 10 µM. hit rate 0.59% among 330,000. AID 488847;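 active = inhibition of aptamer binding above 40%, roughly 3 SD of noise, on plates passing a quality check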;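 note: median bead fluorescence of bound FAM aptamer so fluorescent compounds give negative values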
DNA FID counter – displaces DNA intercalator in HCV helicase counter-screen | hit rate 0.17% among 290,000 | inhibition, % at 7.9 µM | DNA fluorescent intercalator displacement, fluorescence; in the data active = inhibition above about 37%;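 note: 0% = vehicle and 100% = reference compound; higher means more ethidium bromide displaced from hairpin DNA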
NS3 helicase inh – inhibitors of Hepatitis C virus NS3 helicase. NS3 helicase DNA unwinding, Cy5 molecular beacon fluorescence. inhibition, % at 10.9 µM. hit rate 0.56% among 290,000. AID 1800;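 active = inhibition above the mean of all tested compounds plus 3 SD, set per campaign, cut at about 35% in these data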;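 note: 0% = DMSO wells and 100% = thioflavine S control wells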
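System: Hepatitis C virus NS3 helicase domain fragment enzyme | Reagent: Annealed dual-labelled DNA beacon duplex, ATP-started | Compound dosing: 10.9 µM single point, 0.8% DMSO | Incubation: 1 h reaction at 25 °C, ATP-initiated | Technique: Cy5 fluorescence | Evaluation: Percent inhibition from t60/t0 fluorescence ratio | Benchmarks: Low DMSO, high thioflavine S at 110 µM | Replication: Singlicate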
DAGLB inh – blocks human DAGLB lipase activity; Q8NCG7; HEK293T DAGLB membrane lysate, EnzChek fluorogenic substrate; inhibition, % at 5.17 µM; hit rate 0.059% among 340,000; AID 504411; in the data active = inhibition above about 34%;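 note: 0% = enzyme with vehicle and 100% = wells lacking enzyme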
HCV core dimer – HCV core protein dimerization inhibition. AID 1899. inhibition, % at 5 µM. hit rate 0.33% among 300,000. TR-FRET GST/Flag-core106 dimerization, 1536-well;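 active = inhibition above the mean of all tested compounds plus 3 SD, set per screening campaign, cut at about 45% in these data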
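Assay system: tagged HCV core106 pair (GST and Flag); medium: KF-containing HEPES buffer, pH 7.45, DTT, CHAPS, BSA; also added: Eu donor and XL665 acceptor anti-tag antibodies; dosing: 5 µM single dose; timing: compound-protein-antibody incubation 4 h at 22.5 °C; signal: TR-FRET 671 and 617 nm emission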
GPR7 antag cf – human GPR7 antagonism, confirmation assay. AID 1952. inhibition, % at 4.4 µM. shares compounds with GPR7 antag. GPR7-expressing cells, calcium fluorescence antagonist mode. hit rate 52% among 2,400; in the data active = inhibition above about 24%;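 note: stimulated with the GPR7 agonist NPW; 0% = agonist plus vehicle and 100% = vehicle alone without agonist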
MCHR1 antag – antagonizes human MCHR1, a GPR7 antagonist counter-screen | inhibition, % at 4.4 µM | shares compounds with GPR7 antag | MCHR1-expressing cells, fluorescence antagonist assay | hit rate 62% among 2,400; in the data active = inhibition above about 22%;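 note: 0% = vehicle with agonist and 100% = vehicle without agonist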
Starred values were filed as active, the others as inactive.

What do the screens show for `CC(=O)c1ccc(-n2nnnc2SCC(=O)N2CCc3ccccc3C2)cc1`?
GPR7 antag: 29*; DNA FID counter: -23; NS3 helicase inh: 1; DAGLB inh: -1; GPR7 antag cf: 10; MCHR1 antag: 12

What do the screens show for `COc1cccc(N=Cc2c(O)c3ccccc3oc2=O)c1`?
GPR7 antag: 28*; GRK2 aptamer HTS: 1; DNA FID counter: -13; NS3 helicase inh: 23; DAGLB inh: -4; HCV core dimer: 1; GPR7 antag cf: -4; MCHR1 antag: 31*

Results for COc1ccc(/C=C2\N=C(C)OC2=O)cc1OC(C)=O ?
GPR7 antag: -13; GRK2 aptamer HTS: 1; DNA FID counter: -5; NS3 helicase inh: 17; DAGLB inh: -2

Results for CN1/C(=C\C=N\O)C(C)(C)c2ccccc21 ?
GPR7 antag: -1; GRK2 aptamer HTS: 6; DNA FID counter: -2; NS3 helicase inh: -9; DAGLB inh: 1; HCV core dimer: -3

How did CN1CCN(C(=O)CN(c2ccccc2)S(=O)(=O)N(C)C)CC1 do in these assays?
GPR7 antag: 6; GRK2 aptamer HTS: 0; DNA FID counter: -4; NS3 helicase inh: 8; HCV core dimer: 2

What do the screens show for `NC(=O)N/N=C/c1ccc([N+](=O)[O-])o1`?
GRK2 aptamer HTS: 5; DAGLB inh: 2; HCV core dimer: 11

What do the screens show for `O=C(NC(=S)NC1CCSC1=O)c1cccc([N+](=O)[O-])c1` (centres undefined)?
GPR7 antag: -7; GRK2 aptamer HTS: 2; DNA FID counter: -1; NS3 helicase inh: 8; DAGLB inh: 0; HCV core dimer: -5

What do the screens show for `COc1ccnc(Oc2ccc(F)cc2)c1C(=O)N/C=N/OCc1ccc(F)cc1`?
GRK2 aptamer HTS: 0; DNA FID counter: -11; NS3 helicase inh: -6; DAGLB inh: -1; HCV core dimer: -6; MCHR1 antag: 13

What do the screens show for `Cc1cc(=O)oc2c(CN3CCCCC3)c(O)c(Cl)cc12`?
GPR7 antag: 9; GRK2 aptamer HTS: 0; DNA FID counter: -11; NS3 helicase inh: 24; DAGLB inh: -1; HCV core dimer: 1

How did NC(=O)C1CCN(CC(=O)Nc2ccccc2N2CCOCC2)CC1 do in these assays?
GPR7 antag: -10; GRK2 aptamer HTS: 2; DNA FID counter: -4; NS3 helicase inh: 0; DAGLB inh: -1; HCV core dimer: -2

What do the screens show for `C=CCNc1oc(COc2ccc(C)cc2)nc1C#N`?
GPR7 antag: 24*; GRK2 aptamer HTS: 2; DNA FID counter: -9; NS3 helicase inh: 1; DAGLB inh: 0; HCV core dimer: -4; GPR7 antag cf: 7; MCHR1 antag: 17

How did CC(=O)c1ccc(COC(=O)Cc2ccc([N+](=O)[O-])cc2)cc1 do in these assays?
GPR7 antag: 30*; GRK2 aptamer HTS: 0; DNA FID counter: -5; NS3 helicase inh: 7; DAGLB inh: -2; HCV core dimer: 8; GPR7 antag cf: 39*; MCHR1 antag: 52*

Results for Cc1ccc(-c2ccnc(-c3ccc(O)cc3)n2)cc1 ?
GPR7 antag: 8; GRK2 aptamer HTS: 0; DNA FID counter: 1; NS3 helicase inh: -2; DAGLB inh: -4; HCV core dimer: -1

Results for CCCCCC(=O)N1C[C@@H](n2cc(C3CC3)nn2)[C@H](O)C[C@@H]1c1ccc(OC)cc1 ?
DAGLB inh: 0

What do the screens show for `Cc1cccc(SCC(=O)Nc2ccc3c(c2)OCCO3)c1`?
GPR7 antag: -10; GRK2 aptamer HTS: 4; DNA FID counter: -17; NS3 helicase inh: -7; DAGLB inh: -6; HCV core dimer: -4

Results for Cc1ccc(C2N(c3ccccc3)C(=S)N3CCCN23)cc1 (centres undefined) ?
GPR7 antag: 24*; GRK2 aptamer HTS: 0; DNA FID counter: -12; NS3 helicase inh: -4; DAGLB inh: -4; HCV core dimer: -4; GPR7 antag cf: 14; MCHR1 antag: 6

Results for C=CCNC(=S)Nc1cccc2[nH]ncc12 ?
GPR7 antag: 9; GRK2 aptamer HTS: 1; DNA FID counter: -1; NS3 helicase inh: -2; DAGLB inh: -2; HCV core dimer: -6

How did CCOc1ccc(N2C(=O)C(C)CNC2=S)cc1 (centres undefined) do in these assays?
DAGLB inh: -2

What do the screens show for `CCCCCCCC1CC(CSc2ncn[nH]2)OC1=O` (centres undefined)?
GPR7 antag: 21*; GRK2 aptamer HTS: 0; DNA FID counter: -17; NS3 helicase inh: -1; DAGLB inh: -4; HCV core dimer: -8; GPR7 antag cf: 38*; MCHR1 antag: 38*

How did COc1ccc(Oc2ccc(/C=C/C(=O)c3ccc(O)cc3)cc2[N+](=O)[O-])cc1 do in these assays?
GPR7 antag: 26*; GRK2 aptamer HTS: 10; DNA FID counter: 4; NS3 helicase inh: -9; DAGLB inh: 7; HCV core dimer: 10; GPR7 antag cf: 77*; MCHR1 antag: 87*

What do the screens show for `COc1ccccc1N(C(=O)c1ccco1)C(C(=O)NC1CCCCC1)c1cc(OC)c(OC)c(OC)c1` (centres undefined)?
GPR7 antag: 34*; GRK2 aptamer HTS: 0; DNA FID counter: -36; NS3 helicase inh: -5; DAGLB inh: 0; HCV core dimer: 9; GPR7 antag cf: 37*; MCHR1 antag: 9

What do the screens show for `COc1ccc(-n2ccnc(SCC(=O)NCc3ccccc3Cl)c2=O)cc1`?
GPR7 antag: 48*; GRK2 aptamer HTS: 5; DNA FID counter: -25; NS3 helicase inh: 23; DAGLB inh: 3; HCV core dimer: -17; GPR7 antag cf: 14; MCHR1 antag: 21

What do the screens show for `CSc1ccccc1OCc1cc(C(=O)N2CCC(Oc3cccnc3)CC2)no1`?
GPR7 antag: 28*; GRK2 aptamer HTS: 0; DNA FID counter: -32; NS3 helicase inh: -13; DAGLB inh: 0; HCV core dimer: 5; GPR7 antag cf: 14; MCHR1 antag: 47*

What do the screens show for `COc1ccc2c(Cl)c(C(=O)N/N=C3\CCCC(=O)C3)sc2c1`?
GPR7 antag: 24*; GRK2 aptamer HTS: 0; DNA FID counter: -12; NS3 helicase inh: 24; DAGLB inh: -11; HCV core dimer: 2; GPR7 antag cf: 11; MCHR1 antag: 28*

Results for Cc1ccc(-n2cccn2)c(CN2CCC(CO)(CCc3ccccc3)CC2)c1 ?
GPR7 antag: 21*; DNA FID counter: 9; NS3 helicase inh: -4; DAGLB inh: -1; GPR7 antag cf: 32*; MCHR1 antag: 28*
